# In ChEMBL document CHEMBL3779802, “Synthesis of hybrid 4-deoxypodophyllotoxin-5-fluorouracil compounds that inhibit cellular migration and induce cell cycle arrest” (Bioorg Med Chem Lett, 2016):
# Activity calls are given as the source filed them. The calls are words filed in the database; no cut-off is given here.
# What was measured:
# A549 [1] = test: Cytotoxicity against human A549 cells assessed as growth inhibition after 48 hrs by MTT assay; format: functional, cell-based; conditions: A549, 48 h
# Method in brief: (§1)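 MTT assay with 48 h drug exposure on HeLa, A549, HCT-8 and HepG2 tumour cells and normal lung fibroblast WI-38. IC50 reported as the mean of three independent experiments.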
# HepG2 = test: Cytotoxicity against human HepG2 cells assessed as growth inhibition after 48 hrs by MTT assay; format: functional, cell-based; conditions: HepG2, 48 h; method in brief: as §1
# [2] = Cytotoxicity against human HCT8 cells assessed as growth inhibition after 48 hrs by MTT assay; format: functional, cell-based; conditions: HCT-8, 48 h; method in brief: as §1
# [3] = Cytotoxicity against human WI38 cells assessed as growth inhibition after 48 hrs by MTT assay; format: cell-based; conditions: WI-38, 48 h; method in brief: as §1
# A549 [4] = test: Upregulation of cyclinB1 expression in human A549 cells at 0.5 to 2 uM after 24 hrs by Western blot analysis; format: functional, cell-based
# Method in brief: (§2)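 Western blot for cdc2, p-cdc2 and cyclin B1 in A549 cells treated with vehicle, 0.5 or 2 μM for 24 h.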
# A549 [5] = test: Downregulation of MMP-9 expression in human A549 cells at 0.5 to 2 uM after 24 hrs by Western blot analysis; format: functional, cell-based
# A549 [6] = test: Cell cycle arrest in human A549 cells assessed as accumulation at G2/M phase at 0.5 uM after 24 hrs by propidium iodide staining based flow cytometry (reference value: 22.4%); format: functional
# A549 [7] = test: Downregulation of MMP-9 expression in human A549 cells at 0.1 to 5 uM after 24 hrs by ELISA; format: functional, cell-based
# Method in brief: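 MMP-9 in A549 cells measured by ELISA after 24 h exposure to 0, 0.1, 0.5, 1.5 or 5.0 μM. Mean ± SD, n = 3.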
# HeLa = test: Cytotoxicity against human HeLa cells assessed as growth inhibition after 48 hrs by MTT assay; format: functional, cell-based; method in brief: as §1
# A549 [8] = test: Cell cycle arrest in human A549 cells assessed as accumulation at G2/M phase at 0.1 uM after 24 hrs by propidium iodide staining based flow cytometry (reference value: 22.4%); format: functional
# A549 [9] = test: Induction of apoptosis in human A549 cells assessed as nuclear fragmentation at 0.3 to 1 uM after 24 hrs by DAPI staining based fluorescence microscopy; format: functional, cell-based
# Method in brief: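 A549 cells treated with 0, 0.3 or 1 μM for 24 h, stained with DAPI and viewed by fluorescence microscopy at 200×. Nuclei scored for fragmentation and loss of normal morphology.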
# A549 [10] = test: Downregulation of p-cdc2 expression in human A549 cells at 0.5 to 2 uM after 24 hrs by Western blot analysis; format: functional, cell-based; method in brief: as §2
# A549 [11] = test: Cell cycle arrest in human A549 cells assessed as accumulation at G2/M phase after 24 hrs by propidium iodide staining based flow cytometry; format: functional
# A549 [12] = test: Upregulation of TIMP-1 expression in human A549 cells at 0.5 to 2 uM after 24 hrs by Western blot analysis; format: functional, cell-based
# A549 [13] = test: Upregulation of TIMP-1 expression in human A549 cells at 0.1 to 5 uM after 24 hrs by ELISA; format: functional, cell-based
# A549 [14] = test: Antimigratory activity in human A549 cells at 1 uM after 12 hrs by crystal violet staining based transwell migration assay; format: functional; conditions: A549, 12 h
# Method in brief: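 Transwell migration of A549 cells exposed to vehicle, 0.3 or 1 μM for 12 h. Stained migrated cells imaged at 200× and counted. Inhibition expressed relative to untreated control; mean ± SD of three independent experiments.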
# A549 [15] = test: Upregulation of cdc2 expression in human A549 cells at 0.5 to 2 uM after 24 hrs by Western blot analysis; format: functional, cell-based; method in brief: as §2
# A549 [16] = test: Cell cycle arrest in human A549 cells assessed as accumulation at G1 phase at 0.1 uM after 24 hrs by propidium iodide staining based flow cytometry (reference value: 58.3%); format: functional
# A549 [17] = test: Cell cycle arrest in human A549 cells assessed as accumulation at S phase at 0.1 uM after 24 hrs by propidium iodide staining based flow cytometry (reference value: 19.3%); format: functional
# A549 [18] = test: Cell cycle arrest in human A549 cells assessed as accumulation at G1 phase at 0.5 uM after 24 hrs by propidium iodide staining based flow cytometry (reference value: 58.3%); format: functional
# A549 [19] = test: Cell cycle arrest in human A549 cells assessed as decrease in cell level at G1 phase after 24 hrs by propidium iodide staining based flow cytometry; format: functional
# A549 [20] = test: Cell cycle arrest in human A549 cells assessed as accumulation at S phase at 0.5 uM after 24 hrs by propidium iodide staining based flow cytometry (reference value: 19.3%); format: functional
Structure (SMILES),IC50 (A549 [1]),IC50 (HepG2),IC50 [2],IC50 [3],IC50 (HeLa),further results
COc1cc([C@@H]2c3cc4c(cc3C[C@H]3COC(=O)[C@@H]32)OCO4)cc(OC)c1O [4'-DEMETHYLDEOXYPODOPHYLLOTOXIN],3900 nM,16.5 µM,9.81 µM,78.5 µM,–,–
COc1cc([C@@H]2c3cc4c(cc3C[C@H]3COC(=O)[C@@H]32)OCO4)cc(OC)c1OC(=O)CCC(=O)NCCCCCCNC(=O)Cn1cc(F)c(=O)[nH]c1=O,270 nM,0.45 µM,1.01 µM,114 µM,4.03 µM,Activity (A549 [4]): Active; Activity (A549 [5]): Active; Activity (A549 [6]): 64.5%; Activity (A549 [7]): Active; Activity (A549 [8]): 47.2%; Activity (A549 [9]): Active; Activity (A549 [10]): Active; Activity (A549 [11]): Dose-dependent effect; Activity (A549 [12]): Active; Activity (A549 [13]): Active; inhibition at 1 µM (A549 [14]): 47%; Activity (A549 [15]): Active; Activity (A549 [16]): 7.7%; Activity (A549 [17]): 45.1%; Activity (A549 [18]): 0.1%; Activity (A549 [19]): Dose-dependent effect; Activity (A549 [20]): 35.4%
COc1cc([C@@H]2c3cc4c(cc3C[C@H]3COC(=O)[C@@H]32)OCO4)cc(OC)c1OC(=O)N1CCN(C(=O)Cn2cc(F)c(=O)[nH]c2=O)CC1,2410 nM,14.3 µM,17.6 µM,121 µM,11.2 µM,–
COc1cc([C@@H]2c3cc4c(cc3C[C@H]3COC(=O)[C@@H]32)OCO4)cc(OC)c1OC(=O)NCCCNC(=O)Cn1cc(F)c(=O)[nH]c1=O,11700 nM,> 100 µM,5.26 µM,109 µM,15.8 µM,–
COc1cc([C@@H]2c3cc4c(cc3C[C@H]3COC(=O)[C@@H]32)OCO4)cc(OC)c1OC(=O)NCCCCNC(=O)Cn1cc(F)c(=O)[nH]c1=O,23900 nM,22.3 µM,8.53 µM,85.5 µM,9.58 µM,–
COc1cc([C@@H]2c3cc4c(cc3[C@@H](O[C@@H]3O[C@@H]5CO[C@@H](C)O[C@H]5[C@H](O)[C@H]3O)[C@H]3COC(=O)[C@H]23)OCO4)cc(OC)c1O [ETOPOSIDE],23900 nM,27.1 µM,10.9 µM,35.8 µM,12.1 µM,–
COc1cc([C@@H]2c3cc4c(cc3C[C@H]3COC(=O)[C@@H]32)OCO4)cc(OC)c1OC(=O)N1CCN(CCCCn2cc(F)c(=O)[nH]c2=O)CC1,2140 nM,20.2 µM,9.18 µM,104 µM,13.2 µM,–
O=c1[nH]cc(F)c(=O)[nH]1 [FLUOROURACIL],–,41.6 µM,32.3 µM,38.9 µM,–,–
COc1cc([C@@H]2c3cc4c(cc3C[C@H]3COC(=O)[C@@H]32)OCO4)cc(OC)c1OC(=O)CCC(=O)N1CCN(C(=O)Cn2cc(F)c(=O)[nH]c2=O)CC1,1350 nM,11.5 µM,9.01 µM,112 µM,15 µM,–
COc1cc([C@@H]2c3cc4c(cc3C[C@H]3COC(=O)[C@@H]32)OCO4)cc(OC)c1OC(=O)NCCCCCCNC(=O)Cn1cc(F)c(=O)[nH]c1=O,140 nM,11.7 µM,2.04 µM,87 µM,13.2 µM,–
